Consider 27 molecules from ChEMBL document CHEMBL3259596, “Lactam and oxazolidinone derived potent 5-hydroxytryptamine 6 receptor antagonists” (Bioorg Med Chem Lett, 2014).

Usually IC50 stands for the concentration at which inhibition is half-maximal. A word on the Ki: it is the equilibrium dissociation constant of an inhibitor or competing ligand from its target.

The structures appear in SMILES notation. Bounds are passed on as bounds.

For one data set, the target named is T1, 5-hydroxytryptamine receptor 6 (Homo sapiens, UniProt P50406). Put plainly: Antagonist activity at human 5-HT6 receptor assessed as inhibition of 5-HT-induced cAMP level treated for 10 mins prior to 5-HT challenge for 30 mins by homogeneous time-resolved fluorescent assay. It counts as functional.
T1 sequence (P50406 whole entry): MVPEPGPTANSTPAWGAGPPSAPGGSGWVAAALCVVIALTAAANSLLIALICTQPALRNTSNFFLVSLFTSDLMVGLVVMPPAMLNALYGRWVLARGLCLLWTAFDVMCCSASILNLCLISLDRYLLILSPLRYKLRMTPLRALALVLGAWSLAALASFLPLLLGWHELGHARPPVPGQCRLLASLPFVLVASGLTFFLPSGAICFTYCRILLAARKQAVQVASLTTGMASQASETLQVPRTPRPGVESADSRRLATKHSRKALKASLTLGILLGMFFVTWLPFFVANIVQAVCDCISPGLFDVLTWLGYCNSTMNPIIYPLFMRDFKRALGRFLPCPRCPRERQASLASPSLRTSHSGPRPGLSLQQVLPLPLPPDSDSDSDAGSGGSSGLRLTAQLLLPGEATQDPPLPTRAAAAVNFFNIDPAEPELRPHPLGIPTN
Conditions: not given; call rule not given here
For `O=C1CC(c2ccccc2)CN1c1cnc2c(N3CCNCC3)cccc2c1` (racemic), the IC50 is 15 nM.

Regarding `O=C1CC(c2ccccc2)CN1c1cnc2c(N3CCNCC3)cccc2c1` (single isomer, unassigned; enantiomer 1), the IC50 is 8 nM.

The test system of another data set is Brain. The data set can be described thus: Drug uptake in rat brain at 5 mg/kg, po after 6 hrs. The settings on record: in vivo. It is filed as ADME, organism-based. Further details: dose 5 mg/kg, route oral. In a few lines: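 Rats dosed orally at 5 mg/kg. Compound measured in brain 6 h after dosing.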
Consider `O=C1CC(c2ccccc2)CN1c1cnc2c(N3CCNCC3)cccc2c1` (single isomer, unassigned; enantiomer 1), for which the Drug uptake result is listed as “Active”.

Another data set deals with T2, 5-hydroxytryptamine receptor 2C (Homo sapiens, UniProt P28335).
T2 sequence (P28335 whole entry): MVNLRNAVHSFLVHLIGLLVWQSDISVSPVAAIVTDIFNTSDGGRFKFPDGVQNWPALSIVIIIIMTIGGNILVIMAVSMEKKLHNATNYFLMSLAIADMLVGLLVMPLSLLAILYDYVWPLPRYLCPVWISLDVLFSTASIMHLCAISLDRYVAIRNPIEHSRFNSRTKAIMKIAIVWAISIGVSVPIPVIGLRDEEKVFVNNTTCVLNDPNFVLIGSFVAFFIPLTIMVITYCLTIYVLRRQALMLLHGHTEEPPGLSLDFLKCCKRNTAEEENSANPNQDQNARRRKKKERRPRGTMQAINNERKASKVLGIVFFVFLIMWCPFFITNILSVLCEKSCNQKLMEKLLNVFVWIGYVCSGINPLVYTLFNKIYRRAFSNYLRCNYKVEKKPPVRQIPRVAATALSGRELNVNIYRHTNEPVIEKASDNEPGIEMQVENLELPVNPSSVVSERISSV
Put plainly: Binding affinity to 5-HT2C receptor (unknown origin).
Conditions: not given
For the molecule `O=C1CC(c2ccccc2)CN1c1cnc2c(N3CCNCC3)cccc2c1` (single isomer, unassigned; enantiomer 1), the Ki was > 30000 nM.

A further data set deals with 5-hydroxytryptamine receptor 2A (Homo sapiens, UniProt P28223). Put plainly: Binding affinity to 5-HT2A receptor (unknown origin).
Sequence of 5-hydroxytryptamine receptor 2A (P28223 whole entry): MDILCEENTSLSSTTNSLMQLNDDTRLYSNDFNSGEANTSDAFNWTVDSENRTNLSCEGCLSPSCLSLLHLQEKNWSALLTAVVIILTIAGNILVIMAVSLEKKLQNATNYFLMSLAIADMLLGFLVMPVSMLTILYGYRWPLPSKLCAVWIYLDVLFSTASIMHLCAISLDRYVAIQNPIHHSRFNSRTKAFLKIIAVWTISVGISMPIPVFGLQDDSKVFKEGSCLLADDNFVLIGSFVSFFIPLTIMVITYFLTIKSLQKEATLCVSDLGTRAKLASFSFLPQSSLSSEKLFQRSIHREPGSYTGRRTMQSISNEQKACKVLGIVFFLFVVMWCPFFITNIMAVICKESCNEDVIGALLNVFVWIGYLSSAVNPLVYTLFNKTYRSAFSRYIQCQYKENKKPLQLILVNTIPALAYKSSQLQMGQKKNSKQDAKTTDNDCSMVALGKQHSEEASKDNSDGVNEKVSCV
Conditions: not given
`O=C1CC(c2ccccc2)CN1c1cnc2c(N3CCNCC3)cccc2c1` (single isomer, unassigned; enantiomer 1) had a Ki of 3100 nM.

A further data set deals with T1, 5-hydroxytryptamine receptor 6. The data set can be described thus: Displacement of [3H]LSD from human recombinant 5-HT6 receptor expressed in CHO-K1 cell membrane after 3 hrs by liquid scintillation counting analysis. It counts as cell membranes.
Conditions: not given
Summed up:
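Membranes from CHO-K1 cells stably expressing human 5-HT6, 1.75 µg protein, preincubated with scintillation beads 30 min at 4 °C. Buffer was 50 mM Tris-HCl pH 7.4, 4 mM CaCl2, saponin, 0.1% ascorbic acid. Incubated 3 h at room temperature with 4 nM [3H]LSD (Kd 2.3 nM) over half-log dilutions. Nonspecific binding defined with 10 µM serotonin. IC50 from variable-slope fit, Ki by Cheng-Prusoff, mean of three experiments.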
For orientation: In a radioligand displacement assay an active substance lowers the binding of a labelled ligand.
Turning to `O=C1CCCN1c1cnc2c(N3CCNCC3)cccc2c1`, the Ki came out at 4900 nM.

`COc1cc(OC)cc(N2C(=O)CSC23C(=O)Nc2ccccc23)c1` (racemic): the Ki worked out at 88 nM. Same read-out and setting: under `O=C1CSC2(C(=O)Nc3ccccc32)N1c1ccccc1` (racemic) stands 5700 nM; under `O=C1CC(c2ccccc2)CN1c1ccc2c(c1)CCNCC2` (racemic), 54 nM; under `O=C1CC(c2ccccc2Cl)CN1c1ccc2c(c1)CCNCC2` (racemic), 100 nM. On the same count and under the same terms, under `Clc1ccccc1C1CCN(c2ccc3c(c2)CCNCC3)C1` (racemic) stands 650 nM.

Take `O=C1CC(c2ccccc2)CN1c1ccc2c(c1)CCCNC2` (racemic): the Ki was 1200 nM. The same measure, in the same setting: under `O=C1CC(c2ccccc2)CN1c1ccc2c(c1)CNCC2` (racemic) stands 140 nM; under `O=C1CC(c2ccccc2)CN1c1cccc(C2CCNCC2)c1` (racemic), 70 nM. Still for that read-out and setting: the figure for `O=C1CC(c2ccccc2)CN1c1cccc(N2CCNCC2)c1` (racemic) is 84 nM.

As for `O=C1CC(c2ccccc2)CN1c1cccc(N2CCNCC2)n1` (racemic), the Ki came to 48 nM.

In the case of `O=C1CC(c2ccccc2)CN1c1cncc(N2CCNCC2)c1` (racemic), the Ki came to 4100 nM. On the same count and under the same terms, the figure for `CN1CCN(c2ncc(N3CC(c4ccccc4)CC3=O)s2)CC1` (racemic) is > 30000 nM. The same measure, in the same setting: the figure for `O=C1CC(c2ccccc2)CN1c1cnc2c(N3CCNCC3)cccc2c1` (racemic) is 2.6 nM.

`O=C1CC(c2ccccc2)CN1c1ccc2c(N3CCNCC3)ccnc2c1` (racemic): the Ki worked out at 55 nM. Still for that read-out and setting: the figure for `O=C1CC(c2ccccc2)CN1c1cnc2c(N3CCCNCC3)cccc2c1` (racemic) is 10 nM; for `O=C1OC(c2ccccc2)CN1c1ccc2c(c1)CCNCC2` (racemic) it is 16 nM; for `O=C1OC(c2ccccc2F)CN1c1ccc2c(c1)CCNCC2` (racemic) it is 15 nM.

For the molecule `O=C1OC(c2ccccc2Cl)CN1c1ccc2c(c1)CCNCC2` (racemic), the Ki was 47 nM. Same read-out and setting: the figure for `COc1ccccc1C1CN(c2ccc3c(c2)CCNCC3)C(=O)O1` (racemic) is 87 nM; for `O=C1OC(c2cccc(Cl)c2)CN1c1ccc2c(c1)CCNCC2` (racemic) it is 10 nM; for `O=C1OC(c2ccccc2Cl)CN1c1cccc(OC2CCNCC2)c1` (racemic) it is 240 nM. The same measure, in the same setting: under `O=C1OC(c2ccccc2Cl)CN1c1cccc(N2CCNCC2)c1` (racemic) stands 140 nM. Still for that read-out and setting: the figure for `O=C1OC(c2ccccc2Cl)CN1c1ccc(N2CCNCC2)cc1` (racemic) is 1900 nM.

Consider `O=C1OC(c2ccccc2Cl)CN1c1ccc2c(c1)CNCC2` (racemic), for which the Ki came to 150 nM. Still for that read-out and setting: under `O=C1OC(c2ccccc2Cl)CN1c1ccc2c(c1)CCNC2` (racemic) stands 330 nM.

The target of another data set is 5-hydroxytryptamine receptor 2B (Homo sapiens, UniProt P41595). Put plainly: Binding affinity to 5-HT2B receptor (unknown origin).
Sequence of 5-hydroxytryptamine receptor 2B (P41595 whole entry): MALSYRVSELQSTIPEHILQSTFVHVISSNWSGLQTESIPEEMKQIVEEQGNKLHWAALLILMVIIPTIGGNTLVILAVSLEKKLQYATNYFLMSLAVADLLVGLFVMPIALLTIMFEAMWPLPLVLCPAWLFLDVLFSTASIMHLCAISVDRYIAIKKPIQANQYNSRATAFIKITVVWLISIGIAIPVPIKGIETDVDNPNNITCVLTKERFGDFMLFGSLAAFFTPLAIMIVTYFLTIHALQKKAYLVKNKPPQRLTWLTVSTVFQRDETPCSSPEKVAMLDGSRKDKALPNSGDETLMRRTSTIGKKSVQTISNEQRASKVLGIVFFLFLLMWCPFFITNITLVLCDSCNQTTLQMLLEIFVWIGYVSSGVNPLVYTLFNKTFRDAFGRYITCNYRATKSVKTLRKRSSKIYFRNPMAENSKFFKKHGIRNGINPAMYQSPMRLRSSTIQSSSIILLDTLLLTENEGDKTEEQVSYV
Conditions: not given
With `O=C1CC(c2ccccc2)CN1c1cnc2c(N3CCNCC3)cccc2c1` (single isomer, unassigned; enantiomer 1), the Ki was > 30000 nM.
